Assay results: PubChem BioAssay
Calls of active or inactive are those of the source. Rule as the data show it, unless noted: active = inhibition above about 30%; inactive = the rest.

Columns and labels:
[1] = HUVEC growth inhibition – cell-based, human, primary screen (AID 575;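 active = viability at or below 30% in both replicate assays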;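 also: 100% = median of untreated cell wells with 0.1% DMSO on each plate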); conditions: HUVEC proliferation, CellTiter-Glo luminescence, 72 h; at 10 µM; stronger effect = lower value
How it was run: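 Material: primary human umbilical vein endothelial cells / Schedule: 72 h exposure, 37 °C, 5% CO2, 30 min RT equilibration / Signal: ATP-based CellTiter-Glo luminescent read / Read-out basis: percent of median DMSO-control luminescence / Control set: 32 DMSO-only cell-control wells (high), 32 MePR drug-control wells (low) per plate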

[2] = H69AR cell proliferation blockers – human, duplicate replicates, primary screen (AID 580;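 active = viability at or under a set limit in both replicates, limit being median viability minus 3 SD, cut at about 48% in these data, passing the limit was not always enough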;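 also: 100% = mean luminescence of untreated wells and 0% = no signal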); conditions: H69AR lung tumor cells viability, ATP luminescence, 72 h; at 10 µM; stronger effect = lower value
[3] = MRP1 drug-resistance reversers in H69AR cells – cell-based, doxorubicin co-treatment, pilot screen (AID 601;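 active = viability loss from added drug above about 55%, and viability with drug at most 40%, in both replicates, limit read from the data, passing the limit was not always enough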); conditions: CellTiter-Glo, 72 h, at 10 µM; for differential viability (reversal): stronger effect = higher value
[4] = yeast transport mutant growth inhibition pilot in 384-well plates, post-Golgi transport modulator project (AID 636; in the data active = inhibition above about 31%); conditions: absorbance 615 nm, about 18 h, stronger effect = higher value
[5] = growth suppression of yeast trafficking mutant, preliminary HTS, modulators of trafficking downstream of Golgi apparatus project, 1536-format plate, OD 615 nm (AID 637); conditions: yeast transport mutant growth, absorbance 615 nm, 18 h; stronger effect = higher value
[6] = H69AR cells + 2 uM doxorubicin, measured here: viability with 2 uM doxorubicin, stronger effect = lower value
[7] = H69AR cells, compound alone cytotoxicity

Row | Structure (SMILES) | viability [1] | viability [2] | differential viability (reversal) ([3]; H69AR cells + 2 uM doxorubicin) | viability [3, 6] | viability [3, 7] | inhibition [4] | inhibition [5]
1 | Cc1cc(NC(=O)C2CCCC2)nc2c1c(=O)oc1ccccc12 | 60.3% (inactive) | 62.8% (inactive) | -24.9% (inactive) | 87.8% | 62.8% | -5.45% (inactive) | 3.49% (inactive)
2 | CCC(=O)N1CCc2cc(Br)cc(S(=O)(=O)C3(C(=O)OC)CC3)c21 | 102% (inactive) | 90.8% (inactive) | 8.17% (inactive) | 82.6% | 90.8% | -1.82% (inactive) | 0.79% (inactive)
3 | O=C(CSc1nnc2c3cc(F)ccc3nc(-c3ccccc3)n12)N1CCOCC1 | 77% (inactive) | 72.6% (inactive) | 0.06% (inactive) | 72.5% | 72.6% | 0.27% (inactive) | 1.59% (inactive)
4 | CC(=O)Nc1ccc(S(=O)(=O)N2CCSC2c2ccccc2)cc1 (configuration not stated) | 99.6% (inactive) | 91.5% (inactive) | 5.05% (inactive) | 86.4% | 91.5% | -1.82% (inactive) | 0.32% (inactive)
5 | O=C1C2C3C=CC(C3)C2C(=O)N1CNc1ccc(O)cc1 (configuration not stated) | 93.7% (inactive) | 90.7% (inactive) | -11.8% (inactive) | 102% | 90.7% | 0.13% (inactive) | -4.6% (inactive)
6 | COc1cccc(C(c2nnnn2Cc2ccccc2)N2CCN(C(=O)c3ccco3)CC2)c1OC (configuration not stated) | 77.5% (inactive) | 82.3% (inactive) | -9.06% (inactive) | 91.4% | 82.3% | -1.84% (inactive) | -6.35% (inactive)
7 | COCc1[nH]nc2c1C(C1C=CCCC1)C(C#N)=C(N)O2 (configuration not stated) | 68.9% (inactive) | 94.6% (inactive) | -4.19% (inactive) | 98.8% | 94.6% | -2.5% (inactive) | -1.11% (inactive)
8 | Cc1cc(C(=O)N2CCN(C(c3ccccc3)c3ccccc3)CC2)no1 | 121% (inactive) | 89.1% (inactive) | 3.42% (inactive) | 85.7% | 89.1% | -6.18% (inactive) | 0.16% (inactive)
9 | CC1(C)NC(=O)N(CC(O)CN2CCCCC2)C1=O (configuration not stated) | 105% (inactive) | 93.1% (inactive) | -2.85% (inactive) | 96% | 93.1% | -3.73% (inactive) | -4.92% (inactive)
10 | COc1ccc(N2CCN(C(=O)CSc3ncnc4c3cnn4-c3ccccc3C)CC2)cc1 | 55.5% (inactive) | 68.6% (inactive) | -7.28% (inactive) | 75.8% | 68.6% | 0.53% (inactive) | 16% (inactive)
11 | COc1ccccc1NC(=O)N1c2ccc(F)cc2CCC1C (configuration not stated) | 83.3% (inactive) | 99% (inactive) | 15% (inactive) | 84% | 99% | -2.47% (inactive) | 3.02% (inactive)
12 | CN(CC(=O)N1CCN(c2ccccn2)CC1)S(=O)(=O)c1ccc2ccccc2c1 | 81.5% (inactive) | 89% (inactive) | 9.23% (inactive) | 79.8% | 89% | -2.63% (inactive) | -3.33% (inactive)
13 | CC1=C(C#N)C(c2ccc3ncccc3c2)C(C#N)=C(C)N1 | 86.2% (inactive) | 97% (inactive) | -1.7% (inactive) | 98.7% | 97% | -4.74% (inactive) | 0% (inactive)
14 | Cc1ccc2nc(NC(=O)CN(C)S(=O)(=O)c3cccc4nsnc34)sc2c1 | 18.1% (active) | 9.1% (active) | -15.1% (inactive) | 24.2% | 9.1% | -4.27% (inactive) | -4.29% (inactive)
15 | CN(C)c1cccc(N=C2C=C(N3CCOCC3)CC(C)(C)C2)c1 | 106% (inactive) | 91.8% (inactive) | -1.85% (inactive) | 93.7% | 91.8% | -1.04% (inactive) | -8.41% (inactive)
16 | CC1Cc2ccccc2N1S(=O)(=O)c1ccc2c(c1)n(C)c(=O)c(=O)n2C (configuration not stated) | 80.8% (inactive) | 83.7% (inactive) | -2.65% (inactive) | 86.4% | 83.7% | -4.93% (inactive) | 0% (inactive)
17 | COc1ccccc1C(=O)NCCNC(=O)c1ccco1 | 112% (inactive) | 91.6% (inactive) | -4.88% (inactive) | 96.5% | 91.6% | -4.53% (inactive) | 0.48% (inactive)
18 | O=C(CP(=O)(c1ccccc1)c1ccccc1)N1CCCCC1 | 111% (inactive) | 106% (inactive) | 19% (inactive) | 86.9% | 106% | -3.51% (inactive) | 6.83% (inactive)
19 | CCOc1ccccc1NC(=O)CCSc1nc2n[nH]c(C)c2c(=N)n1-c1ccccc1Cl | 39.2% (inactive) | 16.9% (active) | 0.49% (inactive) | 16.4% | 16.9% | -3.03% (inactive) | -3.5% (inactive)
20 | Nc1nc(C(=O)N2CCOCC2)nn1S(=O)(=O)c1ccc(Cl)cc1 | 99.1% (inactive) | 95.2% (inactive) | -1.83% (inactive) | 97% | 95.2% | -1.3% (inactive) | -0.95% (inactive)
21 | Cc1cc(/N=C/N(C)C)on1 | 82.4% (inactive) | 93.7% (inactive) | 12% (inactive) | 81.7% | 93.7% | -4.94% (inactive) | 2.06% (inactive)

Row | Structure (SMILES) | viability [1] | viability [2] | differential viability (reversal) ([3]; H69AR cells + 2 uM doxorubicin) | viability [3, 6] | viability [3, 7] | inhibition [4] | inhibition [5]
22 | COc1cc(C2C3=C(CC(C)(C)CC3=O)Nc3c2c(=O)[nH]c(=O)n3Cc2ccccc2)ccc1O (configuration not stated) | 83.3% (inactive) | 93.7% (inactive) | 4.23% (inactive) | 89.5% | 93.7% | 0.26% (inactive) | 3.33% (inactive)
23 | Cc1ccc(-c2nn3c(C)nnc3s2)cc1N | 83.5% (inactive) | 94.7% (inactive) | 16.5% (inactive) | 78.2% | 94.7% | -7.47% (inactive) | 3.33% (inactive)
24 | CC(C)Cn1cc(C(=O)NCC2CCCO2)c2c3ccccc3n(C)c2c1=O (configuration not stated) | 104% (inactive) | 89.5% (inactive) | 1.72% (inactive) | 87.8% | 89.5% | -2.08% (inactive) | 1.59% (inactive)
25 | CC(C)CC(OC(=O)c1cccs1)C(=O)NCc1ccco1 (configuration not stated) | 103% (inactive) | 80.6% (inactive) | -0.4% (inactive) | 81% | 80.6% | -7.6% (inactive) | -4.13% (inactive)
26 | c1ccc(CC2CCN(Cc3nc(-c4ccccc4)no3)CC2)cc1 | 65.1% (inactive) | 87.9% (inactive) | -4.31% (inactive) | 92.2% | 87.9% | -5.13% (inactive) | 0.95% (inactive)
27 | CC1CCN(c2nc3c(c(=O)n(C)c(=O)n3C)n2Cc2ccccc2)CC1 | 79.2% (inactive) | 88.1% (inactive) | 41.1% (inactive) | 47% | 88.1% | -2.27% (inactive) | 21.6% (inactive)
28 | COCC(=O)Nc1sc2c(c1C(=O)OC)CCC(C)C2 (configuration not stated) | 88.4% (inactive) | 94.8% (inactive) | 4.53% (inactive) | 90.3% | 94.8% | -2.76% (inactive) | 5.08% (inactive)
29 | O=C1c2ccccc2NC(c2ccco2)N1O (configuration not stated) | 97.2% (inactive) | 96.5% (inactive) | 9.15% (inactive) | 87.3% | 96.5% | -3.38% (inactive) | 0.32% (inactive)
30 | COc1cccc(Nc2c(F)c(F)c(F)c(F)c2C(=O)O)c1 | 92.2% (inactive) | 99.7% (inactive) | 9.22% (inactive) | 90.5% | 99.7% | -5.84% (inactive) | -1.27% (inactive)
31 | Cc1ccc(C)c(C(=O)CC2(O)C(=O)Nc3ccccc32)c1 (configuration not stated) | 109% (inactive) | 105% (inactive) | 17.1% (inactive) | 88% | 105% | -3.6% (inactive) | -7.3% (inactive)
32 | COc1cc2c(cc1NCc1ccccn1)oc1ccccc12 | 78% (inactive) | 83.8% (inactive) | -10.3% (inactive) | 94.1% | 83.8% | -4.13% (inactive) | 5.08% (inactive)
33 | CN(c1ccccc1C(=O)N1CCN(c2cccc(Cl)c2)CC1)S(C)(=O)=O | 108% (inactive) | 93.8% (inactive) | -0.775% (inactive) | 94.5% | 93.8% | -6.53% (inactive) | 1.43% (inactive)
34 | O=C(CSCc1ccccn1)Nc1ccccc1 | 102% (inactive) | 94.4% (inactive) | 7.96% (inactive) | 86.4% | 94.4% | -5.07% (inactive) | -6.19% (inactive)
35 | O=C(c1ccc(S(=O)(=O)N2CCOCC2)cc1)N1CCc2ccccc2C1 | 98.1% (inactive) | 91.1% (inactive) | 2.92% (inactive) | 88.2% | 91.1% | -2.37% (inactive) | 9.37% (inactive)
36 | COc1ccc(C(=O)N2CCN(C(=O)c3ccco3)CC2)cc1OC | 87.2% (inactive) | 95.9% (inactive) | 4.87% (inactive) | 91.1% | 95.9% | -5.73% (inactive) | 0.32% (inactive)
37 | C=CCn1c(=S)[nH]c2nc3c(cc2c1=O)COC(C)(C)C3 | 90% (inactive) | 77.8% (inactive) | 5.84% (inactive) | 72% | 77.8% | -5.06% (inactive) | 2.86% (inactive)
38 | CCC1Cc2c(nc3c4c(nc(N5CCOCC5)c(C#N)c24)NC(C)=N3)O1 (configuration not stated) | 94% (inactive) | 88.3% (inactive) | 6.83% (inactive) | 81.5% | 88.3% | -2.99% (inactive) | 4.76% (inactive)
39 | c1ccc(-c2nn3nnnc3c3ccccc23)cc1 | 105% (inactive) | 90.8% (inactive) | 0.43% (inactive) | 90.3% | 90.8% | -1.04% (inactive) | 0.79% (inactive)
40 | O=C(Cc1ccccc1)Nc1nnc(-c2cccs2)s1 | 96.8% (inactive) | 61.1% (inactive) | -6.04% (inactive) | 67.1% | 61.1% | -2.99% (inactive) | 3.02% (inactive)
41 | COc1ccc(-c2noc(C3CCCN(C(=O)CCc4ccccc4)C3)n2)cc1 (configuration not stated) | 68.3% (inactive) | 84.3% (inactive) | -5.7% (inactive) | 90% | 84.3% | -1.97% (inactive) | 11.1% (inactive)
